In ChEMBL document CHEMBL4689842, “EUbOPEN Chemogenomics Library wave 1” (2021):

System: U2OS
Test: Multiplex assay against U2OS
Assay type: toxicity, cell-based
Conditions: human
Method in brief: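 Cells were classed with CellPathfinder machine-learning gating, first as Hoechst high-intensity objects or normal cells, then (normal cells) as healthy, pyknosed or fragmented nuclei, and finally (pyknosed cells) as mitotic or apoptotic. Staining of live cells at seeding used Hoechst33342, BioTracker Green Microtubule Cytoskeleton Dye, MitoTracker Red and Annexin V Alexa Fluor 680, with imaging on a CQ1 microscope at 37°C and 5% CO2 after compound addition. Tubulin, mitochondrial-mass and membrane-permeability phenotypes are per cents of healthy-nucleus cells.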

[1] = 12 h, 1 µM, compound concentration 1 uM, replicate 1
[2] = 12 h, 1 µM, compound concentration 1 uM, replicate 2
[3] = 12 h, 10 µM, compound concentration 10 uM, replicate 1
[4] = 12 h, 10 µM, compound concentration 10 uM, replicate 2
[5] = 24 h, 1 µM, compound concentration 1 uM, replicate 1
[6] = 24 h, 1 µM, compound concentration 1 uM, replicate 2
[7] = 24 h, 10 µM, compound concentration 10 uM, replicate 1
[8] = 24 h, 10 µM, compound concentration 10 uM, replicate 2

Compound: Cc1cn(-c2cc(NC(=O)c3ccc4c(c3)CN(c3cncnc3)C[C@@H]4C)cc(C(F)(F)F)c2)cn1
- Population Apoptotic (%) [1]: 56%
- Population Healthy Nuclei (%) [1]: 81%
- Population Hoechst High Intensity Objects (%) [1]: 7%
- Population Membrane Permeable-Phenotype (%) [1]: 6%
- Population Mitochondria Different-Phenotype (%) [1]: 23%
- Population Mitotic Cells (%) [1]: 43%
- Population Normal (%) [1]: 92%
- Population Pyknosed Nuclei (%) [1]: 11%
- Population Tubulin-Different-Phenotype (%) [1]: 33%
- Total Cell Count [1]: 149
- Population Apoptotic (%) [2]: 0%
- Population Fragmented Nuclei (%) [2]: 7%
- Population Healthy Nuclei (%) [2]: 86%
- Population Hoechst High Intensity Objects (%) [2]: 16%
- Population Membrane Permeable-Phenotype (%) [2]: 11%
- Population Mitochondria Different-Phenotype (%) [2]: 30%
- Population Mitotic Cells (%) [2]: 100%
- Population Normal (%) [2]: 83%
- Population Pyknosed Nuclei (%) [2]: 6%
- Population Tubulin-Different-Phenotype (%) [2]: 19%
- Total Cell Count [2]: 116
- Population Apoptotic (%) [3]: 33%
- Population Fragmented Nuclei (%) [3]: 7%
- Population Healthy Nuclei (%) [3]: 84%
- Population Hoechst High Intensity Objects (%) [3]: 3%
- Population Membrane Permeable-Phenotype (%) [3]: 40%
- Population Mitochondria Different-Phenotype (%) [3]: 17%
- Population Mitotic Cells (%) [3]: 66%
- Population Normal (%) [3]: 96%
- Population Pyknosed Nuclei (%) [3]: 7%
- Population Tubulin-Different-Phenotype (%) [3]: 16%
- Total Cell Count [3]: 198
- Population Apoptotic (%) [4]: 66%
- Population Fragmented Nuclei (%) [4]: 10%
- Population Healthy Nuclei (%) [4]: 87%
- Population Hoechst High Intensity Objects (%) [4]: 15%
- Population Membrane Permeable-Phenotype (%) [4]: 24%
- Population Mitochondria Different-Phenotype (%) [4]: 26%
- Population Mitotic Cells (%) [4]: 33%
- Population Normal (%) [4]: 84%
- Population Pyknosed Nuclei (%) [4]: 3%
- Population Tubulin-Different-Phenotype (%) [4]: 17%
- Total Cell Count [4]: 118
- Population Apoptotic (%) [5]: 45%
- Population Fragmented Nuclei (%) [5]: 6%
- Population Healthy Nuclei (%) [5]: 83%
- Population Hoechst High Intensity Objects (%) [5]: 3%
- Population Membrane Permeable-Phenotype (%) [5]: 6%
- Population Mitotic Cells (%) [5]: 55%
- Population Normal (%) [5]: 96%
- Population Pyknosed Nuclei (%) [5]: 9%
- Population Tubulin-Different-Phenotype (%) [5]: 42%
- Total Cell Count [5]: 210
- Population Apoptotic (%) [6]: 42%
- Population Fragmented Nuclei (%) [6]: 9%
- Population Healthy Nuclei (%) [6]: 85%
- Population Hoechst High Intensity Objects (%) [6]: 6%
- Population Membrane Permeable-Phenotype (%) [6]: 12%
- Population Mitochondria Different-Phenotype (%) [6]: 26%
- Population Mitotic Cells (%) [6]: 57%
- Population Normal (%) [6]: 93%
- Population Pyknosed Nuclei (%) [6]: 5%
- Population Tubulin-Different-Phenotype (%) [6]: 34%
- Total Cell Count [6]: 143
- Population Apoptotic (%) [7]: 42%
- Population Fragmented Nuclei (%) [7]: 6%
- Population Healthy Nuclei (%) [7]: 85%
- Population Hoechst High Intensity Objects (%) [7]: 4%
- Population Membrane Permeable-Phenotype (%) [7]: 28%
- Population Mitochondria Different-Phenotype (%) [7]: 14%
- Population Mitotic Cells (%) [7]: 57%
- Population Normal (%) [7]: 95%
- Population Pyknosed Nuclei (%) [7]: 7%
- Population Tubulin-Different-Phenotype (%) [7]: 12%
- Total Cell Count [7]: 254
- Population Apoptotic (%) [8]: 22%
- Population Fragmented Nuclei (%) [8]: 8%
- Population Healthy Nuclei (%) [8]: 84%
- Population Hoechst High Intensity Objects (%) [8]: 6%
- Population Membrane Permeable-Phenotype (%) [8]: 20%
- Population Mitochondria Different-Phenotype (%) [8]: 22%
- Population Mitotic Cells (%) [8]: 77%
- Population Normal (%) [8]: 93%
- Population Tubulin-Different-Phenotype (%) [8]: 10%
- Total Cell Count [8]: 128
